Test results: PubChem BioAssay AID1216 (Sanford-Burnham Center for Chemical Genomics, 2008)
The campaign covered roughly 190,000 compounds. About 660 (0.35%) were called active. For the sample, actives were picked, then their nearest neighbours and some compounds at random. Values without a mark were called inactive.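 The calls were made as follows: active = activation factor of 2 or more at 20 µM; inactive = the rest.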

molecular target: Mannose-6-phosphate isomerase (Homo sapiens) (UniProt P34949); test: MPI activation at elevated mannose 6-phosphate – biochemical, fluorescence intensity, near-saturating mannose 6-phosphate, primary screen (AID 1216); conditions: coupled PMI enzyme assay, resazurin fluorescence, 20 min; at 20 µM; hits give high values; 1 = untreated enzyme, 0 = substrate-free blank
Outline: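 Test system: human phosphomannose isomerase with PGI, G6PDH, diaphorase coupling enzymes / Doses: 20 µM compound, 1% DMSO / Times: enzyme reaction with compound 20 min at room temperature / Measured by: Diaphorase-driven resazurin-to-resorufin fluorescence, excitation 544, emission 590 nm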

Mannose-6-phosphate isomerase (Homo sapiens), sequence (P34949 whole entry, looked up): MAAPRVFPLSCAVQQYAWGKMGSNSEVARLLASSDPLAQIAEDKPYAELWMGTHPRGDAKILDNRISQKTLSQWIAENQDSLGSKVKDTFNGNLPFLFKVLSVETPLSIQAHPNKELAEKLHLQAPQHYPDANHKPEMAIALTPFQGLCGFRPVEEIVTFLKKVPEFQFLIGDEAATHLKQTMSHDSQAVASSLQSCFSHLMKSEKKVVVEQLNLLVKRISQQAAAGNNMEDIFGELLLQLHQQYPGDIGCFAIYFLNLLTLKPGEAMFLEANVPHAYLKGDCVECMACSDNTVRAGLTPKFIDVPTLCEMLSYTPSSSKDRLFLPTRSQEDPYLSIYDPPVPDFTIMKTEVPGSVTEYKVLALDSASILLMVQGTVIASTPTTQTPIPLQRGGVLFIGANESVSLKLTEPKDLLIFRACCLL

SMILES	activation factor
CS(=O)(=O)N(CC(=O)NC1CCCC1)Cc1ccc(F)cc1	1
O=C(CN1CCN(CC(=O)Nc2ccc3c(c2)OCO3)CC1)Nc1ccc(F)cc1	1
CC(C)(C)C(=O)CSc1nc2ccccc2o1	0.9
Cc1ccnc(NC(=O)CCC(=O)N(CC(=O)NCc2ccccc2)Cc2ccco2)c1	0.9
CCN(C(=O)COC(=O)c1cc(NS(=O)(=O)c2ccc(Cl)c([N+](=O)[O-])c2)ccc1O)C1CCCCC1	0.9
O=c1c2ccccc2c(-c2ccccc2)nn1Cc1ccccc1	1
O=C(c1cn(-c2ccccc2)nc1-c1cc2ccccc2oc1=O)N1CCOCC1	1
Cc1cccc(C)c1NC(=S)N(Cc1cccnc1)Cc1ccccc1Cl	0.8
Cc1ccc(Cl)cc1NC(=O)c1ccccn1	1
CCn1c(N)c(Br)c(=O)[nH]c1=O	1.1
O=C(Nc1ccccc1N1CCN(C(=O)c2ccccc2)CC1)c1ccc2c(c1)OCO2	0.9
S=c1ccc2ccccc2[nH]1	2.8 (active)
COc1ccc(Br)cc1/C=N/n1c(C)nnc1C	1
OCC1(Cc2ccccc2C(F)(F)F)CCN(Cc2cccc3cnccc23)CC1	0.9
Cc1cc(C(=O)COC(=O)C2CC2)c(C)n1-c1ccc(F)cc1	0.9
CC(C)N(C(=O)Cn1cc(SCC(=O)N2CCCC2)c2ccccc21)C(C)C	1
COc1ccc(NC(=S)SC)cc1OC	0.7
O=C(/C=C/c1ccc(Cl)c([N+](=O)[O-])c1)c1cccnc1	1.1
CCn1cc(-c2cc(C(=O)O)on2)c(C)n1	1.2
O=C(Nc1cccnc1)c1cc2cc(Br)ccc2oc1=O	1.1
CN(C)CCCSc1ccccc1NC(=O)/C=C/c1ccccc1	1
S=C(c1ccc(-c2ccccc2)o1)N1CCCCC1	0.9
Cc1cccc(C)c1NC(=O)c1ccc(CN2CCc3ccccc3C2)cc1	1
O=C(NNC(=O)c1ccccc1[N+](=O)[O-])Nc1ccccc1C(F)(F)F	1
CCCSc1nc2c(c(=O)n(C)c(=O)n2C)n1Cc1ccc(C)cc1	1
CCO[C@@H]1OC(C(=O)NCc2nc3ccccc3[nH]2)=C[C@H](C2CCCCC2)[C@H]1CCCO	0.9

SMILES	activation factor
O=C(CC1C(=O)NCCN1CC(c1ccccc1)c1ccccc1)NCCc1cn[nH]c1 (configuration not stated)	0.8
O=C(CCNC(=O)Cn1ccc2ccccc2c1=O)NCCC1=CCCCC1	1.1
Cc1nc(C)c(-c2csc(NCCc3ccccc3)n2)s1	1
COc1ccc(NC(=O)COc2ccc(C(=O)OCC(=O)N(C)C3CCS(=O)(=O)C3)cc2OC)cc1 (configuration not stated)	1.1
COc1ccc(/C=C/C(=O)c2ccc(OC)cc2O)cc1	0.9
Cc1ccc(S(=O)(=O)CCC(=O)OCc2ccccc2)cc1	1
COCCCNC(=S)NCCNc1nc2cc(C)c(C)cc2cc1C#N	2.1 (active)
COc1ccc(C2CC(c3cccs3)=NN2C(=O)CSc2nnc(N)s2)cc1OC (configuration not stated)	1
NC(=O)CC[C@@H]1NC(=O)[C@@H]2CCCN2C(=O)c2cc([N+](=O)[O-])cc(F)c2NCCC[C@@H](C(N)=O)NC1=O	1
COc1ccc(/C=C/C(=O)c2cc(Br)ccc(=O)c2O)cc1	2.1 (active)
O=C(OCc1ccc([N+](=O)[O-])cc1)c1ccccn1	0.9
Cc1ccc(N2NC(=O)/C(=C/C=C/c3ccco3)C2=O)cc1C	1.2
COCCn1c(C)cc(C(=O)COC(=O)/C=C/c2cccc(OC)c2)c1C	1
COc1ccc(-c2c3c(=O)n(C)c(=O)n(C)c3cn2-c2cccc(OC)c2)cc1	1.2
C=C1c2cc(CC)ccc2NC(=O)N1c1ccc(C)cc1	2.1 (active)
O=C(NC1CCCC1)C(c1ccc(N2CCOCC2)cc1)N(C(=O)c1ccco1)c1ccccc1F (configuration not stated)	0.9
O=C(Nc1ccc([N+](=O)[O-])cc1)C1CC12CCC2 (configuration not stated)	1.1
S=c1[nH]nc(Nc2ccccc2)s1	2 (active)
COC(=O)c1sc2[nH]c(=S)n(N)c(=O)c2c1C	2 (active)
CCN(CC)CCN1C(=O)C(=O)/C(=C(/O)c2cnn(-c3ccccc3)c2C)C1c1cccs1 (configuration not stated)	2 (active)
Cn1cccc1/C=N/NC(=O)c1ccc(OC(F)(F)C(F)F)cc1	0.9
CCC1=NN(C(=O)Cc2ccc([N+](=O)[O-])cc2)C(O)(c2ccc(Br)cc2)C1 (configuration not stated)	0.9
COc1ccc(C(=O)Nc2ccc(F)cc2F)cc1	2 (active)
COc1cccc(-n2cc3c(c2-c2ccccc2)c(=O)n(C)c(=O)n3C)c1	1
O=C(Nc1ccc(NC(=O)c2ccco2)c(Cl)c1)c1cccc([N+](=O)[O-])c1	1
O=C(Nc1cnccn1)c1cccnc1	1
